The text below walks through data of ChEMBL document CHEMBL4342493, “Design and Optimization of 3'-(Imidazo[1,2-a]pyrazin-3-yl)-[1,1'-biphenyl]-3-carboxamides as Selective DDR1 Inhibitors” (ACS Med Chem Lett, 2020).

The target in assay [1] is T1, Epithelial discoidin domain-containing receptor 1 (Homo sapiens, UniProt Q08345). Description: Inhibition of recombinant human GST-tagged DDR1 catalytic domain (440 to 876 residues) expressed in baculovirus expression system using Fluorescein-poly GAT as substrate incubated for 1 hr in presence of ATP by LanthaScreen Eu kinase assay. In general terms: Time-resolved FRET reads energy transfer from a long-lived donor to a nearby acceptor.
T1 sequence (Q08345 whole entry, the tested form may be a part): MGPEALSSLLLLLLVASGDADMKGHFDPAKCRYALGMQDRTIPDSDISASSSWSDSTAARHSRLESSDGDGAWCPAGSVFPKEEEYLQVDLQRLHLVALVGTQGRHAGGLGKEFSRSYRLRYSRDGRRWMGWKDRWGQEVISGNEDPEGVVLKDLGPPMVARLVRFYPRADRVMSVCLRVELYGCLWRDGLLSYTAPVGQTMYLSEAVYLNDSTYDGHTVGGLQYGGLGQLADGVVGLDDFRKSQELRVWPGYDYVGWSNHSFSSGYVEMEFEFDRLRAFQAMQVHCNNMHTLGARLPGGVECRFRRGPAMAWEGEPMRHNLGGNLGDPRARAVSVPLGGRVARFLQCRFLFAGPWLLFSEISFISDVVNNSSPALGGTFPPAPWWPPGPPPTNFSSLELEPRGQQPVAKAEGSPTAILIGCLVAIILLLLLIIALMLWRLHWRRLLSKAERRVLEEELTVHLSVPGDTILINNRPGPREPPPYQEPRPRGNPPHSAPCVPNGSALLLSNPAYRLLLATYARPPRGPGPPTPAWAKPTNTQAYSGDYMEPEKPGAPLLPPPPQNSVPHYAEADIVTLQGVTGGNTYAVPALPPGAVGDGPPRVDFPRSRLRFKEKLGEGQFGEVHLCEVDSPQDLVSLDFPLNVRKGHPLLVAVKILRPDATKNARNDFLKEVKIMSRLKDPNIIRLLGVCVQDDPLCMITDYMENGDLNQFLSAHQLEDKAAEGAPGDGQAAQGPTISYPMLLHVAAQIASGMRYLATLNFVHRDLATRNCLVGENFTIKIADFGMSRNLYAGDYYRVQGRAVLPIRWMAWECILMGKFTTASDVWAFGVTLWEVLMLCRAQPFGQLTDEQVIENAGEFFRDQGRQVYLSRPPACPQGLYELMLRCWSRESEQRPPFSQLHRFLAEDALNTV

Assay [2] relates to NCI-H1299. As to the kind of experiment: Antiinvasive activity against human H1299 cells after 24 hrs by crystal violet staining based transwell assay. The class given is functional, cell-based. The procedure, abridged:
(§1)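 H1299 NSCLC cells; transwell invasion assay over 24 h with compound at 1.25, 2.5 and 5.0 μM; invasion expressed relative to blank control.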

For assay [3], the target named is T2, Discoidin domain-containing receptor 2 (Homo sapiens) (UniProt Q16832).
T2 sequence (whole entry): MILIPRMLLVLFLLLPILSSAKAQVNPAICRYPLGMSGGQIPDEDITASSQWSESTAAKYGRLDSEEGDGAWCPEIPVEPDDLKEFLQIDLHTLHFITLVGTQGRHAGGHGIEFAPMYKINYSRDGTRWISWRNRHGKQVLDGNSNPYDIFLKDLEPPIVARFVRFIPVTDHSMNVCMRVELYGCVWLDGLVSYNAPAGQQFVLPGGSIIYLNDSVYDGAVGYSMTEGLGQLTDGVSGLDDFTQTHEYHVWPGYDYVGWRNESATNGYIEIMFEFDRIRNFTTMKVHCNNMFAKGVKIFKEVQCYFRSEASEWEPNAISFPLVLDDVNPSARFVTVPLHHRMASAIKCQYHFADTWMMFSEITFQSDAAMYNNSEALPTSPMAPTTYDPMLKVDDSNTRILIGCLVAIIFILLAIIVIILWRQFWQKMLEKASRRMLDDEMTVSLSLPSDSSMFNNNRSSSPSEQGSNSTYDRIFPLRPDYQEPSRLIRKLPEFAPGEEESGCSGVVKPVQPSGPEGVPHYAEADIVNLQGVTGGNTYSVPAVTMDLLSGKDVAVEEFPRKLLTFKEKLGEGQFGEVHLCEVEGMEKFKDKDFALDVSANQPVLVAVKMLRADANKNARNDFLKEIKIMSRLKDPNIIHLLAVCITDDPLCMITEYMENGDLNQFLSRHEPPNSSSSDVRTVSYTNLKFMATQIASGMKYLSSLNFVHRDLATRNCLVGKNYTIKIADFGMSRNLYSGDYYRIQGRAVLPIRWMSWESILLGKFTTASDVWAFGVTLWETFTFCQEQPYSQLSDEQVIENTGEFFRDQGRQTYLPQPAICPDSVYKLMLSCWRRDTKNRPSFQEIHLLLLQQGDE
Description: Inhibition of wild type human partial length DDR2 (V555 to E855 residues) expressed in mammalian expression system assessed as residual enzyme activity at 200 nM after 1 hr by Kinomescan method relative to control.

Assay [4] relates to NCI-H1299. Description: Antiinvasive activity against human H1299 cells at 2.5 uM after 24 hrs by crystal violet staining based transwell assay relative to control. The following applies: NCI-H1299, 24 h. In kind it is functional. An outline of the steps: as §1
In assay [5] the target is T3, Discoidin domain-containing receptor 2 (Homo sapiens, UniProt Q16832).
T3 sequence (Q16832 whole entry): T2 sequence (whole entry)
As to the kind of experiment: Inhibition of recombinant human GST-tagged DDR2 cytoplasmic domain (427 to 855 residues) expressed in baculovirus expression system using Fluorescein-poly GAT as substrate incubated for 1 hr in presence of ATP by LanthaScreen Eu kinase assay. An outline of the steps: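 LanthaScreen Eu kinase assay for DDR2; IC50 values are means of three independent experiments, variations <20%.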

Assay [6] concerns the target T1, Epithelial discoidin domain-containing receptor 1. Description: Inhibition of human wild type partial length DDR1 (R565 to V876 residues) expressed in bacterial expression system assessed as residual enzyme activity at 200 nM after 1 hr by Kinomescan method relative to control.
Assay [7] is filed under the species Homo sapiens. Description: Selectivity index, ratio of IC50 for human recombinant His-tagged c-Kit cytoplasmic domain (544 to 976 residues) expressed in baculovirus expression system using Ser/Thr 6 peptide as substrate after 1 hr in presence of 300 uM ATP by FRET based Z'-LYTE assay to IC50 for recombinant human GST-tagged DDR1 catalytic domain (440 to 876 residues) expressed in baculovirus expression system using Fluorescein-poly GAT as substrate incubated for 1 hr in presence of ATP by LanthaScreen Eu kinase assay. The procedure, abridged: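 Ratio of c-Kit IC50 to DDR1 IC50. c-Kit was measured by FRET-based Z′-Lyte assay and DDR1 by LanthaScreen Eu kinase assay. Each IC50 is the mean of three independent experiments, with variation <20%.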

The test system of assay [8] is NCI-H1299. Description: Antiproliferative activity against human H1299 cells assessed as reduction in cell viability after 72 hrs by CCK-8 assay. The following applies: NCI-H1299, 72 h. The class given is functional, cell-based. An outline of the steps: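 CCK-8 proliferation assay in H1299 cells; IC50 derived from dose-response; means of three independent experiments.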

Assay [9] has as its target Calcium/calmodulin-dependent protein kinase type 1D (Homo sapiens, UniProt Q8IU85). As to the kind of experiment: Inhibition of wild-type human partial length CAMK1D (M1 to K299 residues) expressed in bacterial expression system assessed as residual enzyme activity at 200 nM after 1 hr by Kinomescan method relative to control.
In assay [10] the target is Dual specificity protein kinase CLK4 (Homo sapiens, UniProt Q9HAZ1). Description: Inhibition of wild-type human partial length CLK4 (R135 to K481 residues) expressed in bacterial expression system assessed as enzyme residual activity at 200 nM after 1 hr by Kinomescan method relative to control.
Dual specificity protein kinase CLK4, sequence (Q9HAZ1 whole entry, looked up, the tested form may be a part): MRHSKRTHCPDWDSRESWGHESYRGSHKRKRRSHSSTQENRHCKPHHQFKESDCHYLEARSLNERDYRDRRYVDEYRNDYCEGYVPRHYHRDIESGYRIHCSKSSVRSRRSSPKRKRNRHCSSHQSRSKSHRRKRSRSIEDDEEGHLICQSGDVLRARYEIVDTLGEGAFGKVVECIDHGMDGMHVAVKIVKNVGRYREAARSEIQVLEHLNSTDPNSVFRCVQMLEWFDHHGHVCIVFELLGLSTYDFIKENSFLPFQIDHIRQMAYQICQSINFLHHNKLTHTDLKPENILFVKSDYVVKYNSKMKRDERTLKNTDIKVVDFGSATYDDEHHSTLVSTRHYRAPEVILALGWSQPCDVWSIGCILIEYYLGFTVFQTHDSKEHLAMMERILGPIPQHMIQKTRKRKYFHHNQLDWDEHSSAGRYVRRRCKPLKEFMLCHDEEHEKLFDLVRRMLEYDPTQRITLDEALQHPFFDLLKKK
Assay [11] relates to NCI-H1299. As to the kind of experiment: Inhibition of colony formation in human H1299 cells assessed as reduction in number of colonies measured after 10 days by crystal violet staining based assay. The class given is functional, cell-based. The procedure, abridged: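 Colony formation in H1299 cells under continuous compound treatment for 10 days; colony number quantified and IC50 derived from dose-response.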

The target in assay [12] is Mast/stem cell growth factor receptor Kit (Homo sapiens, UniProt P10721). As to the kind of experiment: Inhibition of human recombinant His-tagged c-Kit cytoplasmic domain (544 to 976 residues) expressed in baculovirus expression system using Ser/Thr 6 peptide as substrate after 1 hr in presence of 300 uM ATP by FRET based Z'-LYTE assay.
Mast/stem cell growth factor receptor Kit, sequence (P10721 whole entry, the tested form may be a part): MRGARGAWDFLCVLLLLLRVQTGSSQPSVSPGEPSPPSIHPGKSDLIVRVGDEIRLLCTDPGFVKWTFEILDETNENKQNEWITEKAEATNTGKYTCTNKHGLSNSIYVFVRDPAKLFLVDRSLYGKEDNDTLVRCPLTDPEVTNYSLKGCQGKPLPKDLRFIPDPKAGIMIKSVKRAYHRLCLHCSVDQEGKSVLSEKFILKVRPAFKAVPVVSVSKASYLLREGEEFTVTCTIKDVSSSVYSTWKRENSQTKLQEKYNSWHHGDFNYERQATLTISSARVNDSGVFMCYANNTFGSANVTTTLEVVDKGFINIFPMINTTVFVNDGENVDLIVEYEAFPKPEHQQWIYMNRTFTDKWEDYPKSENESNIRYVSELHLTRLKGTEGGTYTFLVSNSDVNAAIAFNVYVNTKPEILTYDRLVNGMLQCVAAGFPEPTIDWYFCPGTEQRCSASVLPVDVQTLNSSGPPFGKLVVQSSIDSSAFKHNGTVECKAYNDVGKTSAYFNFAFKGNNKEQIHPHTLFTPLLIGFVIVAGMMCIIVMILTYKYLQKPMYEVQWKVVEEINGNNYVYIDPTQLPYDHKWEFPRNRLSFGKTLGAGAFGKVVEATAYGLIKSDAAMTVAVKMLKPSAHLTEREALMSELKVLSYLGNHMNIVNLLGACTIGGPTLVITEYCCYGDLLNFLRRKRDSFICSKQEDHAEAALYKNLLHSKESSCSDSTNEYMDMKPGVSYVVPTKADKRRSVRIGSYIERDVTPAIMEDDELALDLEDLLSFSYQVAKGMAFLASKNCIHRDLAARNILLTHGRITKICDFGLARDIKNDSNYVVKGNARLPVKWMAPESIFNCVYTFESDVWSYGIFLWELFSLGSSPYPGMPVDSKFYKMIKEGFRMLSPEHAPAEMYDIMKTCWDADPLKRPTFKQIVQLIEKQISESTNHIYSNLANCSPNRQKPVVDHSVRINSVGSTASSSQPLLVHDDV
The species entered for assay [13] is Homo sapiens. Description: Selectivity index, ratio of IC50 for recombinant human GST-tagged DDR2 cytoplasmic domain (427 to 855 residues) expressed in baculovirus expression system to IC50 for recombinant human GST-tagged DDR1 catalytic domain (440 to 876 residues) expressed in baculovirus expression system using Fluorescein-poly GAT as substrate incubated for 1 hr in presence of ATP by LanthaScreen Eu kinase assay. An outline of the steps: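 Ratio of DDR2 IC50 to DDR1 IC50. Both kinases were measured by LanthaScreen Eu kinase assay. Each IC50 is the mean of three independent experiments, with variation <20%.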

Assay [14] deals with NCI-H1299. Description: Antiinvasive activity against human H1299 cells at 1.25 uM after 24 hrs by crystal violet staining based transwell assay relative to control. The class given is functional. The conditions noted are these: NCI-H1299, 24 h. An outline of the steps: as §1
For assay [15], the system named is NCI-H1299. As to the kind of experiment: Antimigratory activity against human H1299 cells assessed as reduction in wound closure at 5 uM after 24 hrs by bright field microscopic based wound healing assay relative to control. The class given is functional. The conditions noted are these: NCI-H1299, 24 h. An outline of the steps:
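Wound healing (scratch) migration assay in H1299 cells at 1.25, 2.5 and 5.0 μM; wound closure compared with blank control groups.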

Calcium/calmodulin-dependent protein kinase type 1D, sequence (Q8IU85 whole entry, looked up, the tested form may be a part): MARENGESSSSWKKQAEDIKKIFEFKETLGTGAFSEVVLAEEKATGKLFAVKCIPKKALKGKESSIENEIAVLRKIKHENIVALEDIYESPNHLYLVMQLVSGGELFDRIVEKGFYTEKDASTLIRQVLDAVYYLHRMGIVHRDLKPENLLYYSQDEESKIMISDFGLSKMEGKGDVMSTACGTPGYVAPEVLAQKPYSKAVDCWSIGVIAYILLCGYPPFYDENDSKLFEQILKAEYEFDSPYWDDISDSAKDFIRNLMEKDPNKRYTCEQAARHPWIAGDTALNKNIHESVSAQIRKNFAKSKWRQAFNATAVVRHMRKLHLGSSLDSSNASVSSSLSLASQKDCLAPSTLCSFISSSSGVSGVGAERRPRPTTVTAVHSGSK

Usually IC50 stands for the concentration that gives 50% inhibition. As usually defined, the inhibition is the drop in the measured response relative to a control, in per cent. `CCc1ccc(C(=O)Nc2cc(F)cc(C(F)(F)F)c2)cc1-c1cc(C)cc(-c2cnc3cnccn23)c1`: the IC50 in assay [1] is 23.8 nM; in assay [5], 1740 nM; with NCI-H1299 [8], 6600 nM; in the assay with NCI-H1299 [11] (NCI-H1299, 240 h), 46 nM; in [12], more than 10000 nM. The inhibition result with NCI-H1299 [2] and in the assay on NCI-H1299 [11] was “Dose-dependent effect” in each case. Also, the Activity in assay [3] was 15%; in assay [6], 0%; in assay [9], 0.9%; in assay [10], 1.8%. 2.5 µM produced 50% inhibition with NCI-H1299 [4]. In addition, the results for the Ratio IC50 in the assay filed under Homo sapiens [7] and in the assay filed under Homo sapiens [13] were 420 and 73, respectively. Further, the inhibition at 1.25 µM with NCI-H1299 [14] was determined as 17%. Also, the inhibition at 5 µM in the assay with NCI-H1299 [15] was 84%.
